# Test results: ChEMBL document CHEMBL4229344 (Eur J Med Chem, 2018)
# The source made the active and inactive calls. The rule behind the calls is not given here.
# Legend:
# [1] = Cytotoxicity against mouse BA/F3 cells after 72 hrs by CellTiter-Glo or CCK-8 assay; assay type: cell-based, BaF3
# Procedure, shortened: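 Parental BaF3 or IL-3-independent TEL-kinase BaF3 lines, made by retroviral infection and puromycin selection, grown in RPMI 1640 with 10% FBS. Cells seeded at 1–3 × 10^4 cells/mL with serial compound concentrations for 72 h. Viability read by CellTiter-Glo luminescence or CCK-8 absorbance at 450/655 nm and normalised to DMSO. GI50 obtained by triplicate testing with linear regression. Selectivity is the ratio of the two GI50 values.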
# [2] = Oral bioavailability in Sprague-Dawley rat at 10 mg/kg; assay type: ADME, organism-based; conditions: in vivo
# Procedure, shortened: (§1)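 Male Sprague-Dawley rats, 6–8 weeks old and fasted overnight, dosed IV at 1 mg/kg or PO at 10 mg/kg. Formulation was 5% DMSO/40% PEG400/55% saline (1 mg/mL). Jugular blood collected on heparin from 1 min to 8 h (IV) or 5 min to 24 h (PO). Plasma separated by centrifugation at 2–8 °C and stored at −80 °C.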
# [3] = AUC (0 to t) in Sprague-Dawley rat at 10 mg/kg, po; assay type: ADME, organism-based; conditions: in vivo
# Procedure, shortened: (§2)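 Male Sprague-Dawley rats (6–8 weeks) fasted overnight, dosed IV or orally; compound dissolved in 5% DMSO/40% PEG400/55% saline (dosing solution 1 mg/mL). Blood (~0.2 mL) from jugular vein into heparin; IV sampling 1 min–8 h, oral 5 min–24 h. Plasma separated by centrifugation at 2–8 °C, stored at −80 °C until analysis.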
# [4] = tested on: EOL1; assay: Antiproliferative activity against human EOL-1 cells after 72 hrs by CellTiter-Glo or CCK-8 assay; assay type: functional; conditions: EOL1, 72 h
# Procedure, shortened: (§3)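 Cells in RPMI 1640 with 10% FBS at 37 °C, 5% CO2, seeded at 1–3 × 10^4 cells/mL with serial compound dilutions for 72 h. Viability read by CellTiter-Glo luminescence or CCK-8 absorbance (450/655 nm), normalized to DMSO control.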
# [5] = tested on: NCI-H1703; assay: Antiproliferative activity against human NCI-H1703 cells after 72 hrs by CellTiter-Glo or CCK-8 assay; assay type: functional; conditions: NCI-H1703, 72 h; procedure, shortened: as §3
# [6] = tested on: NCI-H1703; assay: Antiproliferative activity against human NCI-H1703 cells after 72 hrs in presence of PDGF-AA by CellTiter-Glo or CCK-8 assay; assay type: functional; conditions: NCI-H1703, 72 h; procedure, shortened: as §3
# [7] = AUC (0 to t) in Sprague-Dawley rat at 1 mg/kg, iv; assay type: ADME, organism-based; conditions: in vivo; procedure, shortened: as §2
# [8] = AUC (0 to infinity) in Sprague-Dawley rat at 1 mg/kg, iv; assay type: ADME, organism-based; design: dose 1 mg/kg, time infinity, route intravenous; conditions: in vivo; procedure, shortened: as §2
# [9] = Tmax in Sprague-Dawley rat at 1 mg/kg, iv; assay type: ADME, organism-based; conditions: in vivo; procedure, shortened: as §1
# [10] = Cmax in Sprague-Dawley rat at 1 mg/kg, iv; assay type: ADME, organism-based; design: dose 1 mg/kg, route intravenous; conditions: in vivo; procedure, shortened: as §1
# [11] = AUC (0 to infinity) in Sprague-Dawley rat at 10 mg/kg, po; assay type: ADME, organism-based; design: dose 10 mg/kg, route oral, time infinity; conditions: in vivo; procedure, shortened: as §2
# [12] = Tmax in Sprague-Dawley rat at 10 mg/kg, po; assay type: ADME, organism-based; conditions: in vivo; procedure, shortened: as §1
# [13] = Cmax in Sprague-Dawley rat at 10 mg/kg, po; assay type: ADME, organism-based; design: dose 10 mg/kg, route oral; conditions: in vivo; procedure, shortened: as §1
# [14] = tested on: EOL1; assay: Antitumor activity against human EOL-1 cells xenografted in nu/nu mouse assessed as tumor growth inhibition at 25 mg/kg/day, ip; assay type: functional; conditions: read-out: TGI
# Procedure, shortened: (§4)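 Female nu/nu mice (6 weeks) given subcutaneous right-flank injection of 5 million EOL-1 cells in PBS/Matrigel 1:1. At 200–400 mm3 tumors, randomized to groups of 6 and dosed daily i.p. for 14 days at 25, 50 or 100 mg/kg/d in 0.5% methylcellulose/0.4% Tween80. Tumor volume = W²×L/2, measured daily.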
# [15] = tested on: EOL1; assay: Antitumor activity against human EOL-1 cells xenografted in nu/nu mouse assessed as tumor growth inhibition at 50 mg/kg/day, ip; assay type: functional; conditions: read-out: TGI; procedure, shortened: as §4
# [16] = tested on: EOL1; assay: Antitumor activity against human EOL-1 cells xenografted in nu/nu mouse assessed as tumor growth inhibition at 100 mg/kg/day, ip; assay type: functional; conditions: read-out: TGI; procedure, shortened: as §4
# [17] = tested on: Mus musculus; assay: Toxicity in nu/nu mouse xenografted with human EOL-1 cells assessed as change in body weight at 25 to 100 mg/kg/day, ip; assay type: organism-based; conditions: in vivo
# Procedure, shortened: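 Female nu/nu mice, 6 weeks old, implanted subcutaneously in the right flank with 5 million EOL-1 cells in PBS/Matrigel 1:1. At tumour size 200–400 mm³, mice randomised into groups of 6 and given daily IP doses of 25, 50 or 100 mg/kg in 0.5% methylcellulose/0.4% Tween80, or vehicle, for 14 days. Body weight measured daily and normalised to initial weight; mean ± SEM.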
# [18] = target: T1, Platelet-derived growth factor receptor alpha (Homo sapiens, UniProt P16234); conditions: 100 nM
# [19] = target: T1, Platelet-derived growth factor receptor alpha; conditions: NCI-H1703, 1 uM
# [20] = target: T1, Platelet-derived growth factor receptor alpha; conditions: NCI-H1703, 1 uM; remark: listed apart in the source
# [21] = target: T1, Platelet-derived growth factor receptor alpha; conditions: NCI-H1703, 1 uM; remark: listed apart in the source
# [22] = target: T1, Platelet-derived growth factor receptor alpha; conditions: 1 uM
# [23] = target: T1, Platelet-derived growth factor receptor alpha; conditions: 1 uM; remark: listed apart in the source
# T1 sequence (P16234 whole entry): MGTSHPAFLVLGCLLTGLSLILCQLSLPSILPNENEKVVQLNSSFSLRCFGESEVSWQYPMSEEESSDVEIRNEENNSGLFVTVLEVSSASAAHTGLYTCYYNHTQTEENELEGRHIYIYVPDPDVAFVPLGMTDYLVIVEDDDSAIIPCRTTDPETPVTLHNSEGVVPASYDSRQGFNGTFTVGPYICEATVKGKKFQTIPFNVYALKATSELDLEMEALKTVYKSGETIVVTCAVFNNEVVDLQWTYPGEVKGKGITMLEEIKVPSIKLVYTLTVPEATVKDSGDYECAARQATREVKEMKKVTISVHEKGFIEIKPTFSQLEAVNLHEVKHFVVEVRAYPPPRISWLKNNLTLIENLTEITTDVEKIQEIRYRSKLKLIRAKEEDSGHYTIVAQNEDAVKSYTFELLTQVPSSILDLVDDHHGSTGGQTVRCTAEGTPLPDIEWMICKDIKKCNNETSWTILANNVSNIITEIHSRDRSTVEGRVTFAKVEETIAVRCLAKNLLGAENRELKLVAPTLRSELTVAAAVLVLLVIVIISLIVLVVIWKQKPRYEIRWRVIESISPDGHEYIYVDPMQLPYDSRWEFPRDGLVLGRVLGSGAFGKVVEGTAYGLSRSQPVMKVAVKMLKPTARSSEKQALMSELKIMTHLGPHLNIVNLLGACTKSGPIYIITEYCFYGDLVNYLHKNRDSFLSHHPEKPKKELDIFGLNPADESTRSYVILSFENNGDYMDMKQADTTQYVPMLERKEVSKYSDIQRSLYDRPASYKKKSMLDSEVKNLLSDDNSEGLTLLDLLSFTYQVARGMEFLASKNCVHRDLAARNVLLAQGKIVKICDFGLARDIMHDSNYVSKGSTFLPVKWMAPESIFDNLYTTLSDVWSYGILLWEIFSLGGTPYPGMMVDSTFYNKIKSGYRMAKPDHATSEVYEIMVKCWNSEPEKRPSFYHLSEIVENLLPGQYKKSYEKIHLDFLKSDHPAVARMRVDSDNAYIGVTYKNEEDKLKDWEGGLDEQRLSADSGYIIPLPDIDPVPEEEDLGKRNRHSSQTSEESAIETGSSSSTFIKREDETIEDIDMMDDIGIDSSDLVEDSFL
compound,measurement,setting,value
Cc1ccc(NC(=O)c2ccc(CN3CCN(C)CC3)cc2)cc1Nc1nccc(-c2cccnc2)n1 [IMATINIB],GI50 at 72 h,[1],> 10000 nM
same,bioavailability,[2],76.5%
same,AUC(0-t),[3],6460 ng·h/mL
same,GI50,[4],< 1 nM
same,GI50,[5],2100 nM
same,GI50,[6],230 nM
same,AUC(0-t),[7],856 ng·h/mL
same,AUC(0-inf),[8],869 ng·h/mL
same,Tmax,[9],1.02 min
same,Cmax,[10],547 ng/mL
same,AUC(0-inf),[11],6650 ng·h/mL
same,Tmax,[12],6.67 h
same,Cmax,[13],531 ng/mL
same,inhibition in vivo at 25 mg/kg/day,[14],99.9%
same,inhibition in vivo at 50 mg/kg/day,[15],100%
same,inhibition in vivo at 100 mg/kg/day,[16],100%
same,Activity,[17],Toxic
same,inhibition,[18],inactive
same,inhibition,[19],Active
same,inhibition,[20],Active
same,inhibition,[21],Active
same,inhibition,[22],Active
same,inhibition,[23],Active
